Reference: ChEMBL document CHEMBL4689842, “EUbOPEN Chemogenomics Library wave 1” (2021)

Key:
[1] = system: U2OS; test: Multiplex assay against U2OS; format: toxicity, cell-based; settings: human
Summary of the method: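 Tubulin, mitochondrial-mass and membrane-permeability phenotypes are per cents of healthy-nucleus cells. Cells were gated by CellPathfinder machine learning into Hoechst high-intensity objects or normal cells, normal cells into healthy, pyknosed or fragmented nuclei, and pyknosed cells into mitotic or apoptotic. Before that, live cells stained at seeding with Hoechst33342, BioTracker Green Microtubule Cytoskeleton Dye, MitoTracker Red and Annexin V Alexa Fluor 680 were imaged on a CQ1 microscope at 37°C and 5% CO2 after compound addition.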

[2] = system: U2OS; test: Incucyte cell viability with U2OS; format: toxicity, cell-based; settings: human, 10 µM, compound concentration 10 uM; also: filed as whole numbers so only -1 and 0 and 1 occur
[3] = 12 h, 1 µM, compound concentration 1 uM, replicate 1
[4] = 12 h, 1 µM, compound concentration 1 uM, replicate 2
[5] = 12 h, 10 µM, compound concentration 10 uM, replicate 1
[6] = 12 h, 10 µM, compound concentration 10 uM, replicate 2
[7] = 24 h, 1 µM, compound concentration 1 uM, replicate 1
[8] = 24 h, 1 µM, compound concentration 1 uM, replicate 2
[9] = 24 h, 10 µM, compound concentration 10 uM, replicate 1
[10] = 24 h, 10 µM, compound concentration 10 uM, replicate 2
[11] = 48 h, 1 µM, compound concentration 1 uM, replicate 1
[12] = 48 h, 1 µM, compound concentration 1 uM, replicate 2
[13] = 48 h, 10 µM, compound concentration 10 uM, replicate 1
[14] = 48 h, 10 µM, compound concentration 10 uM, replicate 2

CNc1oc(-c2cccc3ccccc23)nc1C#N
Population Apoptotic (%) [1, 3]: 36% | Population Fragmented Nuclei (%) [1, 3]: 22% | Population Healthy Nuclei (%) [1, 3]: 67% | Population Hoechst High Intensity Objects (%) [1, 3]: 16% | Population Membrane Permeable-Phenotype (%) [1, 3]: 10% | Population Mitochondria Different-Phenotype (%) [1, 3]: 9% | Population Mitotic Cells (%) [1, 3]: 63% | Population Normal (%) [1, 3]: 83% | Population Pyknosed Nuclei (%) [1, 3]: 10% | Population Tubulin-Different-Phenotype (%) [1, 3]: 8% | Total Cell Count [1, 3]: 113 | Population Apoptotic (%) [1, 4]: 0% | Population Fragmented Nuclei (%) [1, 4]: 29% | Population Hoechst High Intensity Objects (%) [1, 4]: 15% | Population Membrane Permeable-Phenotype (%) [1, 4]: 3% | Population Mitochondria Different-Phenotype (%) [1, 4]: 11% | Population Mitotic Cells (%) [1, 4]: 100% | Population Normal (%) [1, 4]: 84% | Population Pyknosed Nuclei (%) [1, 4]: 2% | Population Tubulin-Different-Phenotype (%) [1, 4]: 7% | Total Cell Count [1, 4]: 100 | Population Apoptotic (%) [1, 5]: 86% | Population Fragmented Nuclei (%) [1, 5]: 49% | Population Healthy Nuclei (%) [1, 5]: 18% | Population Hoechst High Intensity Objects (%) [1, 5]: 44% | Population Membrane Permeable-Phenotype (%) [1, 5]: 3% | Population Mitochondria Different-Phenotype (%) [1, 5]: 11% | Population Mitotic Cells (%) [1, 5]: 13% | Population Normal (%) [1, 5]: 55% | Population Pyknosed Nuclei (%) [1, 5]: 32% | Population Tubulin-Different-Phenotype (%) [1, 5]: 15% | Total Cell Count [1, 5]: 259 | Population Apoptotic (%) [1, 6]: 80% | Population Fragmented Nuclei (%) [1, 6]: 55% | Population Healthy Nuclei (%) [1, 6]: 16% | Population Hoechst High Intensity Objects (%) [1, 6]: 46% | Population Membrane Permeable-Phenotype (%) [1, 6]: 1% | Population Mitochondria Different-Phenotype (%) [1, 6]: 3% | Population Mitotic Cells (%) [1, 6]: 19% | Population Normal (%) [1, 6]: 53% | Population Pyknosed Nuclei (%) [1, 6]: 28% | Population Tubulin-Different-Phenotype (%) [1, 6]: 24% | Total Cell Count [1, 6]: 92 | Population Apoptotic (%) [1, 7]: 53% | Population Fragmented Nuclei (%) [1, 7]: 18% | Population Healthy Nuclei (%) [1, 7]: 75% | Population Hoechst High Intensity Objects (%) [1, 7]: 17% | Population Membrane Permeable-Phenotype (%) [1, 7]: 2% | Population Mitochondria Different-Phenotype (%) [1, 7]: 3% | Population Mitotic Cells (%) [1, 7]: 46% | Population Normal (%) [1, 7]: 82% | Population Pyknosed Nuclei (%) [1, 7]: 5% | Population Tubulin-Different-Phenotype (%) [1, 7]: 6% | Total Cell Count [1, 7]: 119 | Population Apoptotic (%) [1, 8]: 25% | Population Fragmented Nuclei (%) [1, 8]: 28% | Population Healthy Nuclei (%) [1, 8]: 67% | Population Hoechst High Intensity Objects (%) [1, 8]: 6% | Population Membrane Permeable-Phenotype (%) [1, 8]: 1% | Population Mitochondria Different-Phenotype (%) [1, 8]: 10% | Population Mitotic Cells (%) [1, 8]: 75% | Population Normal (%) [1, 8]: 93% | Population Pyknosed Nuclei (%) [1, 8]: 3% | Population Tubulin-Different-Phenotype (%) [1, 8]: 21% | Total Cell Count [1, 8]: 113 | Population Apoptotic (%) [1, 9]: 86% | Population Fragmented Nuclei (%) [1, 9]: 50% | Population Healthy Nuclei (%) [1, 9]: 17% | Population Hoechst High Intensity Objects (%) [1, 9]: 43% | Population Membrane Permeable-Phenotype (%) [1, 9]: 3% | Population Mitochondria Different-Phenotype (%) [1, 9]: 15% | Population Mitotic Cells (%) [1, 9]: 13% | Population Normal (%) [1, 9]: 56% | Population Pyknosed Nuclei (%) [1, 9]: 32% | Population Tubulin-Different-Phenotype (%) [1, 9]: 14% | Total Cell Count [1, 9]: 352 | Population Apoptotic (%) [1, 10]: 81% | Population Fragmented Nuclei (%) [1, 10]: 57% | Population Healthy Nuclei (%) [1, 10]: 16% | Population Hoechst High Intensity Objects (%) [1, 10]: 44% | Population Mitochondria Different-Phenotype (%) [1, 10]: 3% | Population Mitotic Cells (%) [1, 10]: 18% | Population Normal (%) [1, 10]: 55% | Population Pyknosed Nuclei (%) [1, 10]: 25% | Population Tubulin-Different-Phenotype (%) [1, 10]: 26% | Total Cell Count [1, 10]: 116 | Population Apoptotic (%) [1, 11]: 56% | Population Fragmented Nuclei (%) [1, 11]: 16% | Population Healthy Nuclei (%) [1, 11]: 79% | Population Hoechst High Intensity Objects (%) [1, 11]: 14% | Population Mitochondria Different-Phenotype (%) [1, 11]: 7% | Population Mitotic Cells (%) [1, 11]: 43% | Population Normal (%) [1, 11]: 85% | Population Pyknosed Nuclei (%) [1, 11]: 3% | Population Tubulin-Different-Phenotype (%) [1, 11]: 8% | Total Cell Count [1, 11]: 243 | Population Apoptotic (%) [1, 12]: 0% | Population Fragmented Nuclei (%) [1, 12]: 29% | Population Healthy Nuclei (%) [1, 12]: 68% | Population Hoechst High Intensity Objects (%) [1, 12]: 10% | Population Membrane Permeable-Phenotype (%) [1, 12]: 1% | Population Mitochondria Different-Phenotype (%) [1, 12]: 8% | Population Mitotic Cells (%) [1, 12]: 100% | Population Normal (%) [1, 12]: 89% | Population Pyknosed Nuclei (%) [1, 12]: 2% | Population Tubulin-Different-Phenotype (%) [1, 12]: 19% | Total Cell Count [1, 12]: 155 | Population Apoptotic (%) [1, 13]: 87% | Population Fragmented Nuclei (%) [1, 13]: 53% | Population Healthy Nuclei (%) [1, 13]: 18% | Population Hoechst High Intensity Objects (%) [1, 13]: 43% | Population Membrane Permeable-Phenotype (%) [1, 13]: 3% | Population Mitochondria Different-Phenotype (%) [1, 13]: 12% | Population Mitotic Cells (%) [1, 13]: 12% | Population Normal (%) [1, 13]: 56% | Population Pyknosed Nuclei (%) [1, 13]: 27% | Population Tubulin-Different-Phenotype (%) [1, 13]: 17% | Total Cell Count [1, 13]: 525 | Population Apoptotic (%) [1, 14]: 81% | Population Fragmented Nuclei (%) [1, 14]: 57% | Population Healthy Nuclei (%) [1, 14]: 14% | Population Mitochondria Different-Phenotype (%) [1, 14]: 5% | Population Mitotic Cells (%) [1, 14]: 18% | Population Tubulin-Different-Phenotype (%) [1, 14]: 26% | Total Cell Count [1, 14]: 168 | Growth Rate ([2]; 0 h, replicate number 1, timepoint 0 hours): 0 | Growth Rate ([2]; 18 h, replicate number 2, timepoint 18 hours): 1 | Growth Rate ([2]; 24 h, replicate number 2, timepoint 24 hours): 1
